Published values of several laboratories.
EGFR L858R/T790M: Epidermal growth factor receptor (EGFR, Homo sapiens, UniProt P00533, L858R/T790M)
EGFR: Epidermal growth factor receptor (EGFR, Homo sapiens, UniProt P00533)
EGFR L858R: Epidermal growth factor receptor (EGFR, Homo sapiens, UniProt P00533, L858R)
EGFR del752-759: Epidermal growth factor receptor (EGFR, Homo sapiens, UniProt P00533, del752-759)

COc1cc(-c2cc(-c3ccc(N4CCNCC4)cc3)cnc2N)cc(OC)c1OC  inhibition (Epidermal growth factor receptor (EGFR, Homo sapiens, UniProt P00533, L861Q); enzyme activity, inhibitor; 1 µM): 33%
Cc1cnc(NC2CCOCC2)nc1-n1cnc(C(=O)NC(CN)c2cc(F)cc(Cl)c2)c1 (stereo not drawn)  remaining activity (EGFR L858R/T790M; enzyme activity, inhibitor, radiometric; 1 µM): 109%
C[C@H]1CCN(c2nccc(-c3cnn4ncccc34)n2)C1  remaining binding (Epidermal growth factor receptor (EGFR, Homo sapiens, UniProt P00533, T790M); binding; 1 µM): 76%
Cc1ccc(NC(=O)c2ccc(C)c(C(F)(F)F)c2)cc1C#Cc1nn(C2CCC(O)CC2)c2ncnc(N)c12 (stereo not drawn)  remaining signal (EGFR; cell-free assay; 10 µM): 11%
CC(C)(C)c1nc(-c2cccc(NS(=O)(=O)c3c(F)cccc3F)c2F)c(-c2ccnc(N)n2)s1  remaining activity (EGFR; enzyme activity, inhibitor, radiometric; 1 µM): 119%
Nc1ncnc2occ(-c3ccc(NC(=O)Nc4cc(C(F)(F)F)ccc4F)cc3)c12  remaining signal (Epidermal growth factor receptor (EGFR, Homo sapiens, UniProt P00533, G719S); cell-free assay; 20 µM): 11%
CN(C)c1nccc(-c2cnc3ncccn23)n1  remaining binding (EGFR L858R; binding; 1 µM): 89%
CC(C)c1ccc(NC(=O)c2cccs2)c(-c2nc3ccccc3[nH]c2=O)c1  activity vs control (EGFR; enzyme activity, inhibitor; 1 µM): 93%
COc1ccc(COc2ccc(Cc3cnc(N)nc3N)cc2OC)cc1  remaining signal (EGFR; cell-free assay; 0.5 µM): 96.9%
C[C@H](c1cccc(C#N)c1)n1cc(Cl)cc(C(N)=O)c1=N  remaining binding (EGFR del752-759; cell-free assay, competition with immobilised ligand; 1 µM): 99%
CCC(=O)Nc1cc(Nc2nc(N3CCc4sccc4C3)c3cccnc3n2)c(OC)cc1N1CCSCC1  inhibition (EGFR L858R/T790M; enzyme activity, inhibitor, ELISA; 0.1 µM): 28.8%
CN(C)CC#Cc1ccc(OCCCc2sc(N3CCc4cccc(C(=O)Nc5nc6ccccc6s5)c4C3)nc2C(=O)O)c(F)c1  remaining binding (Epidermal growth factor receptor (EGFR, Homo sapiens, UniProt P00533, G719C); cell-free assay, competition with immobilised ligand; 1 µM): 91%
COc1cc(Nc2c(C#N)cnc3cc(OCCCN4CCN(C)CC4)c(OC)cc23)c(Cl)cc1Cl  remaining signal (EGFR; cell-free assay; 0.5 µM): 3.84%
Cn1nc(C(=O)NCc2ccc(C(=O)O)cc2)cc1-c1ccc2[nH]ccc2c1  remaining binding (EGFR del752-759; cell-free assay, competition with immobilised ligand; 0.1 µM): 94%
CN(c1nccc(-c2cnn3ncccc23)n1)C1CC1  remaining binding (EGFR; binding; 1 µM): 100%
CSc1cccnc1N1CCN(Cc2nc3ccccc3[nH]2)CC1  remaining binding (EGFR L858R; cell-free assay, competition with immobilised ligand; 1 µM): 100%
N[C@@H]1CCN(c2nccc(-c3cnn4ncccc34)n2)C1  remaining binding (Epidermal growth factor receptor (EGFR, Homo sapiens, UniProt P00533, del746-750); binding; 1 µM): 100%
Cc1c(NC(=O)c2cc(C(N)=O)nc3cc(F)ccc23)c(C(F)(F)F)nn1Cc1ccc(C#N)cc1  remaining binding (EGFR del752-759; cell-free assay, competition with immobilised ligand; 1 µM): 79%
COc1cc2ncnc(Nc3ccc(Oc4ccccc4)c(C)c3C)c2cc1OC  inhibition (EGFR L858R; enzyme activity, inhibitor; 1 µM): 65%
CC/C(=N\NC(=O)NCc1cccc(O)c1)c1ccc(O)c(C)c1O  inhibition (EGFR L858R/T790M; enzyme activity, inhibitor; 0.1 µM): 0.1%
C[C@H](c1ccnc(Nc2nc3ccc(-c4cc(N(C)C)ncn4)cc3[nH]2)c1)N1CCN(C(=O)CC(F)(F)F)CC1  remaining binding (Epidermal growth factor receptor (EGFR, Homo sapiens, UniProt P00533, A750P/del747-749); cell-free assay, competition with immobilised ligand; 0.1 µM): 89%
